Measurements published in publication PMC6718200 (Bioorganic & medicinal chemistry, 2018).

Assays:
[1] = system: HT29; assay: Colony formation assay; assay type: cell-based, human; details: HT29, exposure for two weeks
[2] = system: FHC cell lines; assay: MTT assay, growth inhibition in immortalized colorectal cells; assay type: cell-based; details: Homo sapiens, read-out: GI50 FHC
Outline: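 MTT format: 3 × 10³ cells per well, 24 h pre-incubation, then test compound at 0–200 μM (final, from DMSO stocks) for 12, 24, 48 or 72 h. MTT at 0.5 mg/mL final for 4 h; formazan dissolved in DMSO; A570. GI50 was fitted from growth-inhibition curves, three independent experiments in sextuplicate.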

[3] = system: SW620; assay: Apoptosis assessment, PI/annexin V-FITC flow cytometry; assay type: cell-based, human; details: SW620, 0, 25, 50, 75 μM, 48 h
Outline: (§1)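 Cells were grown in 10% FBS medium at 37 °C and 5% CO2: HT29 in McCoy's 5a, SW620 in high-glucose DMEM. They were treated with the test compound at 0, 25, 50 or 75 μM for 48 h. Attached and floating cells were pooled, washed twice in cold PBS and stained with annexin V-FITC/PI for 15 min at room temperature. The apoptotic fraction was read by flow cytometry. Three independent experiments, mean ± SD, two-tailed t-test.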

[4] = system: SW620; assay: Western blotting analysis; assay type: cell-based, human; details: SW620, 0, 25, 50, 75 μM, 48 h
Outline: (§2)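 Cells were treated with test compound at 0, 25, 50 and 75 μM for 48 h and lysed in RIPA with protease and phosphatase inhibitors; protein was quantified by BCA. 50 µg lysate was run on 8–15% SDS-PAGE and transferred to PVDF. Blocking was 5% BSA/TBST for 2 h at RT; primary antibodies overnight at 4 °C; HRP secondary 1:10000 for 1 h. Detection by ECL, with tubulin as loading control and densitometry. Three independent experiments; mean ± SD.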

[5] = system: SW620; assay: BrdU assay; assay type: cell-based, human; details: SW620, 0, 25, 50, 75 μM, 48 h
Outline: (§3)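 Cells at 80% confluence were seeded at 20,000 per well and exposed to test compound at 0, 25, 50 and 75 μM for 48 h. They were pulsed with 10 μM BrdU for 2 h, fixed in paraformaldehyde, treated with 2 M HCl for 30 min, and blocked with 10% goat serum for 30 min at 37 °C. Staining used rat anti-BrdU (1:2000, overnight, 4 °C), then […] (1:2000, 120 min, RT), then DAPI at 300 nM. The % BrdU-positive cells was scored by fluorescence microscopy. Three independent experiments; mean ± SD.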

[6] = system: SW620; assay: Hoechst 33342 staining; assay type: cell-based, human; details: SW620, 0, 25, 50, 75 μM, 48 h
Outline: (§4)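 Chromatin-condensation assay. HT29 (McCoy's 5a) and SW620 (high-glucose DMEM), each with 10% FBS, were seeded into 24-well plates. They were treated with the test compound at 0, 25, 50 or 75 μM for 48 h, then fixed in 4% paraformaldehyde for 20 min and washed with PBS. Cells were stained with Hoechst 33342 for 15 min at 37 °C. Condensed-chromatin apoptotic cells were scored by fluorescence microscopy.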

[7] = system: SW620; assay: Cell cycle analysis by flow cytometry; assay type: cell-based, human; details: SW620, 0, 25, 50, 75 μM, 48 h
Outline: (§5)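 Cells were cultured in 10% FBS at 37 °C and 5% CO2 (HT29 in McCoy's 5a, SW620 in high-glucose DMEM). At 80% confluence they were seeded into 6-well plates and exposed to the test compound at 0, 25, 50 or 75 μM for 48 h. Cells were washed in cold PBS and fixed in 70% ethanol at 4 °C for 24 h. They were stained with PI plus RNase A for 30 min at 37 °C in the dark, then analysed by flow cytometry. Three independent experiments.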

[8] = system: HT29; assay: Hoechst 33342 staining; assay type: cell-based, human; details: HT29, 0, 25, 50, 75 μM, 48 h
Outline: as §4

[9] = system: SW620; assay: Colony formation assay; assay type: cell-based, human; details: SW620, exposure for two weeks
[10] = system: HT29; assay: Western blotting analysis; assay type: cell-based, human; details: HT29, 0, 25, 50, 75 μM, 48 h
Outline: as §2

[11] = system: HT29; assay: Apoptosis assessment, PI/annexin V-FITC flow cytometry; assay type: cell-based, human; details: HT29, 0, 25, 50, 75 μM, 48 h
Outline: as §1

[12] = system: HT29; assay: Cell cycle analysis by flow cytometry; assay type: cell-based, human; details: HT29, 0, 25, 50, 75 μM, 48 h
Outline: as §5

[13] = system: HT29; assay: BrdU assay; assay type: cell-based, human; details: HT29, 0, 25, 50, 75 μM, 48 h
Outline: as §3

[14] = target: 97-kinase panel; assay: 97-kinase panel screen; assay type: binding; details: read-out: Kd, all tested kinases

## CC(C)CN(C(=O)c1cccnc1)c1c2ccccc2c(=O)n2c1[nH]c1ccccc12 [Compound 7g]
[1]
  colony size and numbers: dramatically reduced
[2]
  GI50: > 200 µM
[3]
  percentage of cells undergoing apoptosis: increased in a concentration-dependent manner
[4]
  BCL-2 protein level: decreased
  CDK1 level: decreased
  MCL-1 protein level: decreased
  PARP activation: significantly increased
  PTEN level: increase in a concentration-dependent manner
  cyclin B1 level: decreased
  p21 level: increased
  p53 level: increased
  p-4E-BP1 level: decreased
  p-AKT level: decreased
  p-mTOR level: decreased
  total expression levels of AKT, mTOR and 4E-BP1: hadn’t effect
[5]
  proliferation (BrdU immunofluorescence): inhibited the proliferation
[6]
  number of apoptosis bodies: increased in a concentration-dependent manner
[7]
  average G2/M proportion: increased in a concentration-dependent manner
[8]
  number of apoptosis bodies: increased in a concentration-dependent manner
[9]
  colony size and numbers: dramatically reduced
[10]
  BCL-2 protein level: decreased
  CDK1 level: decreased
  MCL-1 protein level: decreased
  PARP activation: significantly increased
  PTEN level: increase in a concentration-dependent manner
  cyclin B1 level: decreased
  p21 level: increased
  p53 level: increased
  p-4E-BP1 level: decreased
  p-AKT level: decreased
  p-mTOR level: decreased
  total expression levels of AKT, mTOR and 4E-BP1: hadn’t effect
[11]
  percentage of cells undergoing apoptosis: increased in a concentration-dependent manner
[12]
  average G2/M proportion: increased in a concentration-dependent manner
[13]
  proliferation (BrdU immunofluorescence): inhibited the proliferation
[14]
  Kd: > 5 µM
